Results: ChEMBL document CHEMBL1255567, “Design, synthesis, and structure-activity relationships of novel bicyclic azole-amines as negative allosteric modulators of metabotropic glutamate receptor 5” (J Med Chem, 2010)
Calls of active or inactive are those of the source. The rule behind the calls is not given here.

Experiments:
[1] = target: Metabotropic glutamate receptor 5 (Rattus norvegicus, UniProt P31424); assay: Displacement of [3H]-MPEP from mGluR5 in rat cortical membranes; format: cell membranes, Membrane
In short: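 Competition binding against [3H]-MPEP on rat cortical membranes, run in duplicate. Nonspecific binding defined with a 200-fold excess of reference modulator. Incubated 120 min at 4 °C in 0.1 mL, filtered on PEI-presoaked GF-C filters, washed with cold 50 mM Tris-HCl pH 7.4, scintillation counted. Ki reported as mean of two determinations; MPEP used as control.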

[2] = target: T1, Metabotropic glutamate receptor 5 (Homo sapiens, UniProt P41594); assay: Modulation of human recombinant mGluR5 expressed in CHO cells assessed as inhibition of glutamate-induced response; format: cell-based
In short: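 Aequorin cell line with doxycycline-inducible human mGluR5, induced 18 h (600 ng/mL). Cells loaded with coelenterazine-h ≥4 h at room temperature, preincubated with compound ≥3 min, then challenged with glutamate at EC80. Luminescence read on FDSS 6000, normalized to digitonin or 20 μM ATP wells. IC50 from sigmoidal fit; mean of two determinations.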
Target sequence in this assay (P41594 whole entry): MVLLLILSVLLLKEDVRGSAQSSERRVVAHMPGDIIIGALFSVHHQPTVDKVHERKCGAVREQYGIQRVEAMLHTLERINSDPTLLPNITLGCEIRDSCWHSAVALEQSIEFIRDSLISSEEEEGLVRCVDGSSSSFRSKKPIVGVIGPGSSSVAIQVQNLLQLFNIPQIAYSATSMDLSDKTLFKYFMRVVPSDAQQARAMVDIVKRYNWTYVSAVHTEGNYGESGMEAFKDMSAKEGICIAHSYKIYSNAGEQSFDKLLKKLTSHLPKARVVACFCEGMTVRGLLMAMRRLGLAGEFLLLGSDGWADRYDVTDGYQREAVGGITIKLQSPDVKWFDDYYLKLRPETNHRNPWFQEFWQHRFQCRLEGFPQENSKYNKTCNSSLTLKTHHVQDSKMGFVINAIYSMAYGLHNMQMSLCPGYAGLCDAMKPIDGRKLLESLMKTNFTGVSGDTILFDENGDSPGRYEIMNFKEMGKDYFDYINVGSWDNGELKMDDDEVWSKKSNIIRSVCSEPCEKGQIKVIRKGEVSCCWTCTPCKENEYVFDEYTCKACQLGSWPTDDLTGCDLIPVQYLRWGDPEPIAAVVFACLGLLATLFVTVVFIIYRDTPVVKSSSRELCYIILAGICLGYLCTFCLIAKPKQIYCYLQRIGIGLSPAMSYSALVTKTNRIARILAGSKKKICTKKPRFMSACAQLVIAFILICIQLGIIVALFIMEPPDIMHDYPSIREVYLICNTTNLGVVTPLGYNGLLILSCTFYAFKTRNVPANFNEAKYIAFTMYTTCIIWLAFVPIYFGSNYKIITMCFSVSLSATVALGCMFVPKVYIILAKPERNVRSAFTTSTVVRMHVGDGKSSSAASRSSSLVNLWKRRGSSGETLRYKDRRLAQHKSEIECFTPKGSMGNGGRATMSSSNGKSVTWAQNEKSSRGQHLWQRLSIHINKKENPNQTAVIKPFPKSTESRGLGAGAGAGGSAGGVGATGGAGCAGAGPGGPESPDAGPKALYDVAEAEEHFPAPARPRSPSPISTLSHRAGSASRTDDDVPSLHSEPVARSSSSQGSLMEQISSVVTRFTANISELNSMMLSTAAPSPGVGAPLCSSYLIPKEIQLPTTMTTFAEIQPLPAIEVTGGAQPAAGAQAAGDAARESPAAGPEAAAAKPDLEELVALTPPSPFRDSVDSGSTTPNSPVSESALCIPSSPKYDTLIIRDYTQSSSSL

[3] = system: Brain; assay: Drug level in Sprague-Dawley rat brain at 3 mg/kg, ip; format: ADME, organism-based; parameters: dose 3 mg/kg, route intraperitoneal; conditions: in vivo, read-out: Drug uptake
In short: (§1)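 Male Sprague-Dawley rats (200-250 g, n = 4) given 3 mg/kg ip in 45% HPβCD. Trunk blood and brain taken at sacrifice. Brain homogenized at 40 mg/mL in 95:5 water:acetonitrile with 0.1% formic acid. Plasma or homogenate precipitated with acetonitrile, dried, reconstituted and measured by LC/MS/MS.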

[4] = system: Rattus norvegicus; assay: Ex vivo receptor occupancy of mGluR5 receptor in Sprague-Dawley rat brain at 3 mg/kg, ip after 60 mins; format: functional; conditions: route intraperitoneal
In short: (§2)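 Male Sprague-Dawley rats (n = 4) dosed 3 mg/kg ip in 45% HPβCD. At set times postdose, iv tail-vein 3H-mPEPy tracer; decapitated 2 min later. Striatum and cerebellum sections imaged 12 h on β-imager. %RO derived from striatum:cerebellum signal ratio relative to vehicle animals; mean ± SEM.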

[5] = system: Rattus norvegicus; assay: Ex vivo receptor occupancy of mGluR5 receptor in po dosed Sprague-Dawley rat brain after 60 mins; format: functional; conditions: 1 h
In short: (§3)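 Male Sprague-Dawley rats (200-250 g, n = 4) dosed ip or po at 0.3, 1, 3, 10, 30 mg/kg in 45% HPβCD. After 60 min, iv 3H-mPEPy tracer; killed 2 min later. Striatal versus cerebellar radioactivity on β-imager gives %RO against vehicle. Dose-occupancy curves fitted.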

[6] = target: T1, Metabotropic glutamate receptor 5; assay: Modulation of human recombinant mGluR5 expressed in CHO cells assessed as inhibition of glutamate-induced response at 10 uM; format: cell-based
Target sequence in this assay (P41594 21-1212 limits assumed): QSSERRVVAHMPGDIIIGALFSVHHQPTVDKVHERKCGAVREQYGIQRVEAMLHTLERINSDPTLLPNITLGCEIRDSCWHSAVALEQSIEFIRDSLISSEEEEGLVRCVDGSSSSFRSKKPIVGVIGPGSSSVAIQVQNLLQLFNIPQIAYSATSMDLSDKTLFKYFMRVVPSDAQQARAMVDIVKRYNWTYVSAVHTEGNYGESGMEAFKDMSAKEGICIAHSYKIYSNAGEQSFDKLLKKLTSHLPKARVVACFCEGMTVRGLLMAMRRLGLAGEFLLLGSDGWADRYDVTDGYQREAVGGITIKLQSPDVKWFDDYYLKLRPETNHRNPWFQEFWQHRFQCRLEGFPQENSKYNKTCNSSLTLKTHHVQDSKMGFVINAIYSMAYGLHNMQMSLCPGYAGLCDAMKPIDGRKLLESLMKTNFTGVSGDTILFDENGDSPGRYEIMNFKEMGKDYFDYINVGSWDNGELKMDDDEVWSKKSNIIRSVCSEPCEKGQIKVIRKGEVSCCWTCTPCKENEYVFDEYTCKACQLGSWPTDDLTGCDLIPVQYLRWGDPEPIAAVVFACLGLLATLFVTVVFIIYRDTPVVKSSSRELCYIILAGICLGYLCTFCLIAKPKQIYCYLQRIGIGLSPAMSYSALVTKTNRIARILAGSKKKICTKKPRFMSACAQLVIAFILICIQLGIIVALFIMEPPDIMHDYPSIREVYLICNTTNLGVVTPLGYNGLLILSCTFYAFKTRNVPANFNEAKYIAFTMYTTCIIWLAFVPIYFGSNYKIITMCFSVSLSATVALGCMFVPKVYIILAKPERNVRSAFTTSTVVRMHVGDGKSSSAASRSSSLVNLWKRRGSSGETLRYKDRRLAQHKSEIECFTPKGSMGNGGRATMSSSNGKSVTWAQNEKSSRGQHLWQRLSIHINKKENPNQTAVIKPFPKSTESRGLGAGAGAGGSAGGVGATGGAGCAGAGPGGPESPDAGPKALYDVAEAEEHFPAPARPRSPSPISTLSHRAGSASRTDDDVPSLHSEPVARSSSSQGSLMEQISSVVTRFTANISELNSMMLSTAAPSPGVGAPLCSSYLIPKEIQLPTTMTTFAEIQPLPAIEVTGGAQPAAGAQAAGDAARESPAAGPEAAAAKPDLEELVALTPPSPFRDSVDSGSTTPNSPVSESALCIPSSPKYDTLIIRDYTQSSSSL

[7] = system: Plasma; assay: Drug level in Sprague-Dawley rat plasma at 3 mg/kg, ip; format: ADME, organism-based; parameters: dose 3 mg/kg, route intraperitoneal; conditions: in vivo; in short: as §1
[8] = system: Rattus norvegicus; assay: Ex vivo receptor occupancy of mGluR5 receptor in ip dosed Sprague-Dawley rat brain after 60 mins; format: functional; conditions: 1 h; in short: as §3
[9] = AUC (0 to t) in Sprague-Dawley rat at 2 mg/kg, iv; format: ADME, organism-based; parameters: dose 2 mg/kg, route intravenous; conditions: plasma
In short: (§4)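 Male Sprague-Dawley rats, 3 per cohort; 2 mg/kg iv or 2 and 10 mg/kg oral gavage. Vehicle 40% hydroxypropyl-βCD:50 mM potassium phosphate pH 6.0 (50:50), 0.5 mg/mL nominal, filtered. Jugular-cannula blood predose and 5 min to 24 h. K2-EDTA plasma, methanol precipitation with internal standard, LC/MS/MS (LLOQ 2.5 ng/mL). Noncompartmental analysis.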

[10] = (§5) Half life in Sprague-Dawley rat at 2 mg/kg, iv; format: ADME, organism-based; parameters: dose 2 mg/kg, route intravenous; conditions: Sprague-Dawley, in vivo; in short: as §4
[11] = system: Rattus norvegicus; assay: as §5; format: ADME, organism-based; parameters: dose 2 mg/kg, route intravenous; conditions: in vivo; in short: as §4
[12] = Volume of distribution in Sprague-Dawley rat at 2 mg/kg, iv; format: ADME, organism-based; parameters: dose 2 mg/kg, route intravenous; conditions: in vivo; in short: as §4
[13] = Clearance in Sprague-Dawley rat at 2 mg/kg, iv; format: ADME, organism-based; parameters: dose 2 mg/kg, route intravenous; conditions: in vivo; in short: as §4
[14] = Cmax in Sprague-Dawley rat at 2 mg/kg, iv; format: ADME, organism-based; parameters: dose 2 mg/kg, route intravenous; conditions: in vivo; in short: as §4
[15] = AUC (0 to t) in Sprague-Dawley rat at 2 mg/kg, po; format: ADME, organism-based; parameters: dose 2 mg/kg, route oral; conditions: plasma; in short: as §4
[16] = Half life in Sprague-Dawley rat at 2 mg/kg, po; format: ADME, organism-based; parameters: dose 2 mg/kg, route oral; conditions: in vivo; in short: as §4
[17] = Cmax in Sprague-Dawley rat at 2 mg/kg, po; format: ADME, organism-based; parameters: dose 2 mg/kg, route oral; conditions: in vivo; in short: as §4
[18] = Oral bioavailability in Sprague-Dawley rat at 2 mg/kg; format: ADME, organism-based; conditions: in vivo; in short: as §4
[19] = AUC (0 to t) in Sprague-Dawley rat at 10 mg/kg, po; format: ADME, organism-based; parameters: dose 10 mg/kg, route oral; conditions: plasma; in short: as §4
[20] = Half life in Sprague-Dawley rat at 10 mg/kg, po; format: ADME, organism-based; parameters: dose 10 mg/kg, route oral; conditions: in vivo; in short: as §4
[21] = Cmax in Sprague-Dawley rat at 10 mg/kg, po; format: ADME, organism-based; parameters: dose 10 mg/kg, route oral; conditions: in vivo; in short: as §4
[22] = Oral bioavailability in Sprague-Dawley rat at 10 mg/kg; format: ADME, organism-based; conditions: in vivo; in short: as §4
[23] = AUC (0 to t) in rhesus monkey at 1 mg/kg, iv; format: ADME, organism-based, Macaca mulatta; parameters: dose 1 mg/kg, route intravenous; conditions: plasma
In short: (§6)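 Male Rhesus monkeys, 3 per cohort; 1 mg/kg iv or oral gavage. Vehicle 40% hydroxypropyl-βCD:50 mM potassium phosphate pH 6.0 (50:50), 0.5 mg/mL nominal, filtered. Femoral vein blood predose and 5 min to 24 h. K3EDTA plasma, protein precipitation with internal standard, LC/MS/MS (LLOQ 2.5 ng/mL). Noncompartmental PK parameters.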

[24] = Half life in rhesus monkey at 1 mg/kg, iv; format: ADME, organism-based, Macaca mulatta; parameters: dose 1 mg/kg, route intravenous; conditions: in vivo; in short: as §6
[25] = Volume of distribution in rhesus monkey at 1 mg/kg, iv; format: ADME, organism-based, Macaca mulatta; parameters: dose 1 mg/kg, route intravenous; conditions: in vivo; in short: as §6
[26] = Clearance in rhesus monkey at 1 mg/kg, iv; format: ADME, organism-based, Macaca mulatta; parameters: dose 1 mg/kg, route intravenous; conditions: in vivo; in short: as §6
[27] = system: Rhesus monkey; assay: Cmax in rhesus monkey at 1 mg/kg, iv; format: ADME, organism-based, Macaca mulatta; parameters: dose 1 mg/kg, route intravenous; conditions: in vivo; in short: as §6
[28] = AUC (0 to t) in rhesus monkey at 1 mg/kg, po; format: ADME, organism-based, Macaca mulatta; parameters: dose 1 mg/kg, route oral; conditions: plasma; in short: as §6
[29] = Half life in rhesus monkey at 1 mg/kg, po; format: ADME, organism-based, Macaca mulatta; parameters: dose 1 mg/kg, route oral; conditions: in vivo; in short: as §6
[30] = Cmax in rhesus monkey at 1 mg/kg, po; format: ADME, organism-based, Macaca mulatta; parameters: dose 1 mg/kg, route oral; conditions: in vivo; in short: as §6
[31] = Oral bioavailability in rhesus monkey at 1 mg/kg; format: ADME, organism-based, Macaca mulatta; conditions: in vivo; in short: as §6
[32] = system: Rattus norvegicus; assay: Ex vivo receptor occupancy of mGluR5 receptor in Sprague-Dawley rat brain at 3 mg/kg, ip after 30 mins; format: functional; conditions: route intraperitoneal; in short: as §2
[33] = system: Rattus norvegicus; assay: Ex vivo receptor occupancy of mGluR5 receptor in Sprague-Dawley rat brain at 3 mg/kg, ip after 2 hrs; format: functional; conditions: route intraperitoneal; in short: as §2
[34] = system: Rattus norvegicus; assay: Ex vivo receptor occupancy of mGluR5 receptor in Sprague-Dawley rat brain at 3 mg/kg, ip after 24 hrs; format: functional, organism-based; parameters: dose 3 mg/kg; in short: as §2
[35] = target: Kappa-type opioid receptor (Homo sapiens) (UniProt P41145); assay: Inhibition of kappa opioid receptor at 10 uM
Sequence of Kappa-type opioid receptor (Homo sapiens) (P41145 whole entry): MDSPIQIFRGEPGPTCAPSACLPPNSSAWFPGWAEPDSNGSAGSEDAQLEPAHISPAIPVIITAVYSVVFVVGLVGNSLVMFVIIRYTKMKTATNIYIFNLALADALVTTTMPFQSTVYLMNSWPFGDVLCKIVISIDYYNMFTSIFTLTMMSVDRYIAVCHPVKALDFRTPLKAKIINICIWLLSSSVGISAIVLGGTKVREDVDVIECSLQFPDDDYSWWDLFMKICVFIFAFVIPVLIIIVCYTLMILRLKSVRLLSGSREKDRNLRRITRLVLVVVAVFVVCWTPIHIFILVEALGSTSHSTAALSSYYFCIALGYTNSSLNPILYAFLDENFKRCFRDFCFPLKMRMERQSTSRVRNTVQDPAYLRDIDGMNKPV

Sequence of Metabotropic glutamate receptor 5 (Rattus norvegicus, UniProt P31424) (P31424 whole entry): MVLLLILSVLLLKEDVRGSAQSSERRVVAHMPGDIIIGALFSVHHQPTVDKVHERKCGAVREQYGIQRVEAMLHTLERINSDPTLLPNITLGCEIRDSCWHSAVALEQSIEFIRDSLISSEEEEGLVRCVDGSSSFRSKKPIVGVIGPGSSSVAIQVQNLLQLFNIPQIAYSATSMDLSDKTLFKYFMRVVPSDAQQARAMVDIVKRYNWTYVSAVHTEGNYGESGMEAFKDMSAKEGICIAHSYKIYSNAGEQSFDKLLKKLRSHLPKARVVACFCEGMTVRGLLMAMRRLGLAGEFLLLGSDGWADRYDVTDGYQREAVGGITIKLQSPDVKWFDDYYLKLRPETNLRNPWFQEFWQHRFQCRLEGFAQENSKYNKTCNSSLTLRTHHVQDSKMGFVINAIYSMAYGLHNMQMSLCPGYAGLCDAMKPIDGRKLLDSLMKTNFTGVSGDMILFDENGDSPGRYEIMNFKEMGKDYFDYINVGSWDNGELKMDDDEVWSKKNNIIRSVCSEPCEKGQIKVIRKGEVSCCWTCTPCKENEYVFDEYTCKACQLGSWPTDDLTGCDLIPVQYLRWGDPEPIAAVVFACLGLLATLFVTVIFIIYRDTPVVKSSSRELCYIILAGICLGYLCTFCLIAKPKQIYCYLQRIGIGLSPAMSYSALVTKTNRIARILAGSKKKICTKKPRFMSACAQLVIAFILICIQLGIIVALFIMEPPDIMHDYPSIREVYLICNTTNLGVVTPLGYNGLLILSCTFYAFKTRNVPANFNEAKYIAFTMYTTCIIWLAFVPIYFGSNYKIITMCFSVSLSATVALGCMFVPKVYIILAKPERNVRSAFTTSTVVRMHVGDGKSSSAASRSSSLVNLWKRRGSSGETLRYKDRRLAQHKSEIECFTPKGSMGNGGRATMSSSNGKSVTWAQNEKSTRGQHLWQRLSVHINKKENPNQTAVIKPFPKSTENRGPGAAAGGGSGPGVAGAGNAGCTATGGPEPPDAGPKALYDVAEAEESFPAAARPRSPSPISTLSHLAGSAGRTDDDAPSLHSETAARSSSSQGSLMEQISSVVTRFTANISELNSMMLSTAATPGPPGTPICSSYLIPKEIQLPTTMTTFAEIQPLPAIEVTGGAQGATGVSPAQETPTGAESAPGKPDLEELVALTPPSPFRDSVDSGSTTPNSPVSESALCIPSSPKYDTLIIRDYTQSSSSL

SMILES: N#Cc1cc(F)cc(N2CCc3oc(-c4ccccn4)nc3C2)c1
- Ki [1]: 17 nM
- IC50 [2]: 28 nM
- concentration [3]: 1290 nM
- Activity [4]: 45%
- ED50 [5]: > 30 mg/kg

SMILES: N#Cc1cccc(S(=O)(=O)N2CCc3nc(-c4ccccn4)oc3C2)c1
- inhibition [6]: 14%

SMILES: N#Cc1cccc(N2CCc3nc(-c4cccnc4)oc3C2)c1
- inhibition [6]: 14%

SMILES: Cc1nc2c(o1)CCN(c1ncccc1C#N)C2
- inhibition [6]: 7%

SMILES: N#Cc1cc(F)cc(N2CCc3nc(-c4ccccn4)oc3C2)c1
- IC50 [2]: 54 nM

SMILES: N#Cc1cc(F)cc(N2CCn3nc(-c4ccccn4)nc3C2)c1
- IC50 [2]: 346 nM

SMILES: N#Cc1cccc(CN2CCc3nc(-c4ccccn4)oc3C2)c1
- inhibition [6]: 55%

SMILES: N#Cc1cccc(N2CC3N=C(c4ccccn4)OC3C2)c1 (stereo not drawn)
- IC50 [2]: 219 nM

SMILES: N#Cc1cccc(C(=O)N2CCc3nc(-c4ccccn4)oc3C2)c1
- IC50 [2]: 2600 nM

SMILES: N#Cc1cc(F)cc(N2CCc3nc(-c4ccccn4)[nH]c3C2)c1
- inhibition [6]: 34%

SMILES: c1ccc(-c2nc3c(o2)CCN(C2CCNCC2)C3)nc1
- inhibition [6]: 0%

SMILES: CC(C)c1nc2c(o1)CN(c1cccc(C#N)c1)CC2
- inhibition [6]: 6%

SMILES: COC(=O)N1CCc2oc(-c3ccccn3)nc2C1
- inhibition [6]: 11%

SMILES: CC(C)N1CCc2oc(-c3ccccn3)nc2C1
- inhibition [6]: 0%

SMILES: N#Cc1cccnc1N1CCc2nc(-c3ccccc3)oc2C1
- inhibition [6]: 79%

SMILES: N#Cc1cccnc1N1CCc2oc(-c3ccccn3)nc2C1
- IC50 [2]: 110 nM

SMILES: c1ccc(N2CCc3oc(-c4ccccn4)nc3C2)cc1
- IC50 [2]: 330 nM

SMILES: N#Cc1cc(F)cc(N2CCCc3oc(-c4ccccn4)nc3C2)c1
- Ki [1]: 17 nM
- IC50 [2]: 16 nM
- Activity [4]: 82%
- concentration [7]: 1430 nM
- ED50 [8]: 0.9 mg/kg
- AUC(0-t) [9]: 2.26 µM·h
- half-life [10]: 37.2 min
- Drug uptake [11]: 1096 nM
- Vd [12]: 2.38 L/kg
- clearance [13]: 46.5 mL/min/kg
- Cmax [14]: 5250 nM
- AUC(0-t) [15]: 0.7 µM·h
- half-life [16]: 46.2 min
- Cmax [17]: 620 nM
- bioavailability [18]: 31%
- AUC(0-t) [19]: 3.36 µM·h
- half-life [20]: 54.6 min
- Cmax [21]: 2730 nM
- bioavailability [22]: 30%
- AUC(0-t) [23]: 3.06 µM·h
- half-life [24]: 40.2 min
- Vd [25]: 0.95 L/kg
- clearance [26]: 16.3 mL/min/kg
- Cmax [27]: 5080 nM
- AUC(0-t) [28]: 0.28 µM·h
- half-life [29]: 37.8 min
- Cmax [30]: 210 nM
- bioavailability [31]: 10%
- Activity [32]: 85%
- Activity [33]: 55%
- Activity [34]: inactive
- inhibition [35]: 77%

SMILES: N#Cc1cccnc1N1CCc2nc(-c3ccccn3)oc2C1
- IC50 [2]: 640 nM

SMILES: N#Cc1cccc(N2CCc3nc(C4CCCCN4)oc3C2)c1 (racemic)
- inhibition [6]: 79%

SMILES: N#Cc1cc(F)cc(N2CCc3nc(-c4ccccn4)sc3C2)c1
- inhibition [6]: 52%

SMILES: N#Cc1cccc(N2CCc3nc(C4CCCCC4)oc3C2)c1
- inhibition [6]: 79%

SMILES: N#Cc1cccc(N2CCc3oc(-c4ccncc4)nc3C2)c1
- inhibition [6]: 30%

SMILES: c1ccc(-c2nc3c(o2)CCN(C2CCCCC2)C3)nc1
- inhibition [6]: 0%

SMILES: N#Cc1cccc(N2CCc3oc(-c4ccccn4)nc3C2)c1
- IC50 [2]: 60 nM

SMILES: N#Cc1cc(F)cc(N2CCn3cc(-c4ccccn4)nc3C2)c1
- IC50 [2]: 153 nM

SMILES: N#Cc1cccnc1N1CCc2oc(-c3ccccc3)nc2C1
- IC50 [2]: 1200 nM

SMILES: N#Cc1cccc(N2CCc3nc(-c4ccccn4)oc3C2)c1
- IC50 [2]: 290 nM
